The species named for test [1] is Rattus norvegicus. Briefly: Regional uptake of [18F]AFA in striatum of rat pretreated with compound nisoxetine; n=3. As to conditions: tested as the 18F-labelled form. In kind it is functional, organism-based. In short, it runs like this:
(§1)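 Male Sprague-Dawley rats, three per group, received blocker (2 mg/kg iv in saline) or saline only (controls) 10–15 min before about 20 µCi of tail-vein F-18 radioligand. Killed 60 min after tracer. Blood and brain regions weighed and gamma-counted. %ID/g was decay- and tail-corrected; mean ± SD.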

For test [2], the species on record is Rattus norvegicus. As to the kind of experiment: Regional uptake of [18F]AFA in hippocampus of rat pretreated with compound 7e; n=3. In kind it is functional, organism-based. As to conditions: tested as the 18F-labelled form.
Test [3] is filed under the species Rattus norvegicus. Briefly: Regional uptake of [18F]AFA in frontal cortex of rat pretreated with compound citalopram; n=3. The class given is functional, organism-based. Particulars: tested as the 18F-labelled form. In a few lines:
as §1

The target of test [4] is Sodium-dependent serotonin transporter (Rattus norvegicus) (UniProt P31652). As to the kind of experiment: Specific binding of [18F]AFA in rat frontal cortex after citalopram treatment; n=3. Particulars: tested as the 18F-labelled form. In kind it is functional, tissue-based. In a few lines:
(§2)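 Rats, three per group, were pretreated iv with blocker at 2 mg/kg in saline, or with saline as control, 10–15 min before tail-vein F-18 radioligand (about 20 µCi). Killed at 60 min and regional %ID/g determined. Specific binding = (region activity − cerebellum activity)/cerebellum activity; mean ± SD.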

The species entered for test [5] is Rattus norvegicus. Briefly: Regional uptake of [18F]AFA in hypothalamus of rat pretreated with compound citalopram; n=3. In kind it is functional, organism-based. Particulars: tested as the 18F-labelled form. In a few lines:
as §1

For test [6], the target named is Sodium-dependent serotonin transporter (Rattus norvegicus) (UniProt P31652). Briefly: Specific binding of [18F]AFA in rat hypothalamus after nisoxetine treatment; n=3. In kind it is functional, tissue-based. Particulars: tested as the 18F-labelled form. In a few lines:
as §2

The target in test [7] is Sodium-dependent serotonin transporter (Homo sapiens, UniProt P31645). As to the kind of experiment: In vitro displacement of [3H]paroxetine from human serotonin transporter expressed in HEK293 cells. The class given is cell-based. (In general: Loss of bound radioactivity is the signal in a displacement assay; it reports binding, not function.)
The species named for test [8] is Rattus norvegicus. As to the kind of experiment: Regional uptake of [18F]AFA in hippocampus of rat pretreated with compound GBR-12935; n=3. As to conditions: tested as the 18F-labelled form. The class given is functional, organism-based. In short, it runs like this:
as §1

For test [9], the target named is Sodium-dependent serotonin transporter (Rattus norvegicus) (UniProt P31652). Briefly: Specific binding of [18F]AFA in rat thalamus after citalopram treatment; n=3. The class given is functional, tissue-based. Particulars: tested as the 18F-labelled form. In short, it runs like this:
as §2

The target is the same in test [10]. Briefly: Specific binding of [18F]AFA in rat hypothalamus after GBR-12935 treatment; n=3. In kind it is functional, tissue-based. Particulars: tested as the 18F-labelled form. In short, it runs like this:
as §2

Test [11] is filed under the species Rattus norvegicus. Briefly: Regional uptake of [18F]AFA in frontal cortex of rat pretreated with compound nisoxetine; n=3. In kind it is functional, organism-based. Particulars: tested as the 18F-labelled form. In a few lines: as §1
Test [12] is filed under the species Rattus norvegicus. As to the kind of experiment: Regional uptake of [18F]AFA in thalamus of rat pretreated with compound 7e; n=3. The class given is functional, organism-based. As to conditions: tested as the 18F-labelled form.
The target in test [13] is Sodium-dependent serotonin transporter (Rattus norvegicus) (UniProt P31652). As to the kind of experiment: Specific binding in rat hypothalamus at 10 min postinjection in vivo. The class given is functional, organism-based. As to conditions: tested as the 18F-labelled form. In short, it runs like this:
(§3)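 Male Sprague-Dawley rats, n=3 per time point, received about 20 µCi of F-18 radioligand in saline iv by tail vein and were killed at 10–120 min. %ID/g was measured with decay and tail-residual correction. Hypothalamic specific binding = (%ID/g hypothalamus − %ID/g cerebellum)/%ID/g cerebellum; mean ± SD.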

The species entered for test [14] is Rattus norvegicus. As to the kind of experiment: Regional uptake of [18F]-AFA in striatum of rat pretreated with compound 7e; n=3. The class given is functional, organism-based. As to conditions: tested as the 18F-labelled form.
The species named for test [15] is Rattus norvegicus. Briefly: Regional uptake of [18F]AFA in cerebellum of rat pretreated with compound 7e; n=3. As to conditions: tested as the 18F-labelled form. The class given is functional, organism-based.
Test [16] deals with Sodium-dependent serotonin transporter (Rattus norvegicus) (UniProt P31652). Briefly: Specific binding in rat hypothalamus at 30 min postinjection in vivo. The class given is functional, organism-based. As to conditions: tested as the 18F-labelled form. In a few lines: as §3
For test [17], the species on record is Rattus norvegicus. Briefly: Regional uptake of [18F]AFA in hippocampus of rat pretreated with compound citalopram; n=3. The class given is functional, organism-based. Particulars: tested as the 18F-labelled form. In a few lines: as §1
For test [18], the target named is Sodium-dependent serotonin transporter (Rattus norvegicus) (UniProt P31652). As to the kind of experiment: Specific binding of [18F]AFA in rat striatum after GBR-12935 treatment; n=3. The class given is functional, tissue-based. Particulars: tested as the 18F-labelled form. In a few lines: as §2
The target is the same in test [19]. As to the kind of experiment: Specific binding of [18F]AFA in rat hippocampus after citalopram treatment; n=3. In kind it is functional, tissue-based. Particulars: tested as the 18F-labelled form. In short, it runs like this: as §2
The species named for test [20] is Rattus norvegicus. As to the kind of experiment: Regional uptake of [18F]AFA in cerebellum of rat pretreated with compound GBR-12935; n=3. In kind it is functional, organism-based. Particulars: tested as the 18F-labelled form. In a few lines: as §1
For test [21], the species on record is Rattus norvegicus. As to the kind of experiment: Regional uptake of [18F]AFA in thalamus of rat pretreated with compound citalopram; n=3. In kind it is functional, organism-based. Particulars: tested as the 18F-labelled form. In short, it runs like this:
as §1

The species named for test [22] is Rattus norvegicus. As to the kind of experiment: Regional uptake of [18F]AFA in blood of rat pretreated with compound nisoxetine; n=3. In kind it is functional, organism-based. As to conditions: tested as the 18F-labelled form. In short, it runs like this:
as §1

Test [23] concerns the target Sodium-dependent serotonin transporter (Rattus norvegicus) (UniProt P31652). Briefly: Specific binding in rat hypothalamus at 120 min postinjection in vivo. The class given is functional, organism-based. Particulars: tested as the 18F-labelled form. In a few lines: as §3
Test [24] shares this target. Briefly: Specific binding of [18F]AFA in rat frontal cortex after nisoxetine treatment; n=3. As to conditions: tested as the 18F-labelled form. In kind it is functional, tissue-based. In a few lines: as §2

By pKi is commonly meant −log10 of the Ki, conventionally taken in molar units.

Molecules are shown by their SMILES. pKi: −log10 of the molar value.

Sequence of Sodium-dependent serotonin transporter (Rattus norvegicus) (P31652 whole entry): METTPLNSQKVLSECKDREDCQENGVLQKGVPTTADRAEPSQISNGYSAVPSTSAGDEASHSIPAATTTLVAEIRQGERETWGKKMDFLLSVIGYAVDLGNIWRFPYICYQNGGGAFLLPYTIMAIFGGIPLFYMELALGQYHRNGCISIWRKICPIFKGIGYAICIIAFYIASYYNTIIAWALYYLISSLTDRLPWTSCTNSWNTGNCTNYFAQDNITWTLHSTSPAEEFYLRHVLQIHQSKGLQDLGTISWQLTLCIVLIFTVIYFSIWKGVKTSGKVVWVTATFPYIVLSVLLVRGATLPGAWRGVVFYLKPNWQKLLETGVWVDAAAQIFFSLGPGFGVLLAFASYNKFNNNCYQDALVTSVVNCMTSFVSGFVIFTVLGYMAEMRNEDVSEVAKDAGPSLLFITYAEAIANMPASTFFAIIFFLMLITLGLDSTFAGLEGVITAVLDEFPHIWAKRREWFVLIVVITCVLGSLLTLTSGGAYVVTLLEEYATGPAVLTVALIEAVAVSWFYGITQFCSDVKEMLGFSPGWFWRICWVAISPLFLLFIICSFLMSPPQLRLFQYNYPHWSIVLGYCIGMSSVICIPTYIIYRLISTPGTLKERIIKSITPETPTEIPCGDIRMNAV
Sequence of Sodium-dependent serotonin transporter (P31645 whole entry): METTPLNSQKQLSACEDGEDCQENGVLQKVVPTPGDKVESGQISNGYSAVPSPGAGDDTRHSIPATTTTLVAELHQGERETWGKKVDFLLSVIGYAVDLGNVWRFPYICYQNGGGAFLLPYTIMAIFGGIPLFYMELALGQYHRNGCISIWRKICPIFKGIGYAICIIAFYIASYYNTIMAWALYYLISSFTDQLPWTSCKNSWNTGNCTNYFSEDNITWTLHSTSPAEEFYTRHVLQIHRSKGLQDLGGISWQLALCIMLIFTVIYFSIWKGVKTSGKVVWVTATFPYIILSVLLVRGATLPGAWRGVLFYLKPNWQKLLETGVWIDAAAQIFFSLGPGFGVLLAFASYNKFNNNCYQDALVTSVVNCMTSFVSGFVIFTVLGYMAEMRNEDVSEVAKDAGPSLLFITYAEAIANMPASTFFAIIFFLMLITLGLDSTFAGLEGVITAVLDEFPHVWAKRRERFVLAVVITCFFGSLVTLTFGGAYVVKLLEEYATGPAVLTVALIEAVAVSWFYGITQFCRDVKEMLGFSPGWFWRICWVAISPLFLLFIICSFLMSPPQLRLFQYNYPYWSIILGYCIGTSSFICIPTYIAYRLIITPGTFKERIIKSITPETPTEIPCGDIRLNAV

As for `CN(C)Cc1ccccc1Sc1ccc(CCF)cc1N`, the Uptake in [1] was 0.21 %ID/g; in test [2] it was 0.11 %ID/g; in test [3] it was 0.08 %ID/g; in test [5] it was 0.12 %ID/g; in test [8], 0.18 %ID/g; in [11], 0.19 %ID/g. The Uptake in [12] stood at 0.14 %ID/g; in [14] it was 0.11 %ID/g; in [15], 0.07 %ID/g; in test [17] it was 0.09 %ID/g; in [20], 0.06 %ID/g; in [21], 0.11 %ID/g. For the same molecule, in test [22], the Uptake came out at 0.06 %ID/g. Further, the Specific binding was 0.31 %ID/g in test [4]; 4 %ID/g in test [6]; 0.89 %ID/g in test [9]; 3.85 %ID/g in test [10]; 0.96 %ID/g in [13]; 2.22 %ID/g in test [16]. The results for the Specific binding in test [18], in test [19] and in test [24] were 2.62 %ID/g, 0.54 %ID/g and 1.82 %ID/g, respectively. In addition, in [7], the pKi was 8.74. Moreover, the Specific binding (dimensionless ratio) in [23] is 4.5.

The values above are taken from ChEMBL document CHEMBL1145212, “Fluorinated diaryl sulfides as serotonin transporter ligands: synthesis, structure-activity relationship study, and in vivo evaluation of fluorine-18-labeled compounds as PET imaging agents” (J Med Chem, 2005).
